Measurements as given in ChEMBL document CHEMBL1909628, “Discovery of 6-substituted indole-3-glyoxylamides as lead antiprion agents with enhanced cell line activity, improved microsomal stability and low toxicity” (Eur J Med Chem, 2011).

Legend:
[1] = Cytotoxicity against mouse SMB.s15 cells at 20 uM after 5 days by MTT assay; format: cell-based; details: smb.s15, 120 h
Procedure, shortened: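 SMB.s15 cells at 12,000 cells/well, exposed to compound for 5 days at 37 °C (DMSO stock diluted via HBSS into medium). Viability measured by MTT assay per the reagent's standard protocol.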

[2] = tested on: ScN2a; test: Cytotoxicity against mouse ScN2a cells up to 32 uM; format: cell-based
Procedure, shortened: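 ScN2a cells seeded separately in 96-well plates. Calcein cell viability assay run in parallel with the ELISA screen, up to 32 uM maximum.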

[3] = Toxicity in zebrafish assessed as mortality rate at 5 uM measured after 72 hrs; format: organism-based, Danio rerio; details: in vivo, read-out: Activity
Procedure, shortened: (§1)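 AB wild-type zebrafish embryos dechorionated with pronase at 48 hpf, 3 per well in methylene blue-free E3 medium. Dosed at 5 uM from 10 mM DMSO stocks (1% v/v DMSO). Kept at 28 °C for 72 h without food; survival scored at day 5 versus vehicle controls. Two experiments, each in triplicate.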

[4] = Antiprion activity against PrPsc infected in mouse SMB.s15 cells assessed as complete clearance of PrPSc after 5 days by dot blot analysis; format: cell-based; details: SMB.s15, 120 h
Procedure, shortened: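 SMB.s15 cells (scrapie-infected, mesodermal origin) in Medium 199 with 10% newborn calf and 5% fetal calf serum, seeded at 12,000 cells/well, 24 h attachment. Compound added from DMSO stock via HBSS dilution, 5 days at 37 °C. Lysates dot-blotted, proteinase K digestion (1 h, 37 °C), guanidine thiocyanate, anti-PrP 6H4 mAb, ECL. Triplicate, PrPSc relative to DMSO-only control.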

[5] = (§2) Toxicity in zebrafish assessed as organism survival at 5 uM treated at 48 hrs post-fertilization measured after 3 days; format: organism-based, Danio rerio; details: in vivo; procedure, shortened: as §1
[6] = organism: Danio rerio; test: as §2; format: organism-based; details: in vivo, 72 h, 5 µM; procedure, shortened: as §1
[7] = Metabolic stability in mouse liver microsomes assessed as compound remaining after 30 mins by HPLC analysis; format: ADME, Microsome; details: read-out: Stability
Procedure, shortened: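 Mouse liver microsomes (0.5 mg/mL stock) in 0.2 M potassium phosphate pH 7.0 with DL-isocitrate, MgCl2 and isocitrate dehydrogenase. Preincubated 5 min at 37 °C, then started with NADPH. Sampled at t=0 and after 30 min at 37 °C, quenched in ice-cold acetonitrile with internal standard. Analysed by C18 HPLC, UV at 267 nm, in triplicate.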

[8] = Antiprion activity against PrPsc infected in mouse ScN2a cells assessed as complete clearance of PrPSc after 5 days by ELISA; format: cell-based; details: 120 h
Procedure, shortened: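 ScN2a cells (N2a infected with RML prion strain) seeded at 4×10^5 cells/well in MEM with 10% FBS, GlutaMax, geneticin. Compound added 4 h after seeding, 0.5% final DMSO, 5 days at 37 °C. Lysates captured on D18 Fab-coated ELISA plates overnight at 4 °C, HRP-D13 detection, ABTS, absorbance at 405 nm. Dose-response curves from three independent experiments.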

Row | Compound | Activity [1] | Activity [2] | mortality at 72 h, 5 µM [3] [%] | EC50 [4] [µM] | survival at 72 h, 5 µM [5] [%] | Activity [6] | remaining at 0.5 h [7] [%] | EC50 [8] [µM]
1 | O=C(Nc1ccc(N2CCOCC2)cc1)C(=O)c1c[nH]c2c(Cl)cccc12 | Non-toxic | Non-toxic | 20 | 0.0072 | 100 | – | – | –
2 | Cc1ccc2[nH]cc(C(=O)C(=O)Nc3ccc(N4CCOCC4)cc3)c2c1 | Non-toxic | Non-toxic | 20 | 0.083 | – | Toxic | – | –
3 | Cc1ccc(NC(=O)C(=O)c2c[nH]c3cc(C(C)C)ccc23)cc1 | Non-toxic | Non-toxic | 20 | 0.61 | – | – | 82.6 | –
4 | Cc1ccc(NC(=O)C(=O)c2c[nH]c3cccc(C)c23)cc1 | Non-toxic | Non-toxic | 20 | > 20 | 100 | – | – | –
5 | Cc1ccc(NC(=O)C(=O)c2c[nH]c3cc(Cl)ccc23)cc1 | Non-toxic | Non-toxic | 20 | 0.1 | 100 | – | 85.6 | –
6 | Cc1ccc(NC(=O)C(=O)c2c[nH]c3ccc(C)cc23)cc1 | Non-toxic | Non-toxic | 20 | 0.9 | – | Toxic | – | –
7 | Cc1cccc2[nH]cc(C(=O)C(=O)Nc3ccc(N4CCOCC4)cc3)c12 | Non-toxic | Non-toxic | 20 | 0.68 | – | Toxic | – | –
8 | Cc1ccc(NC(=O)C(=O)c2c[nH]c3cc(C#N)ccc23)cc1 | Non-toxic | Non-toxic | 20 | 0.0109 | 100 | – | 88.2 | 0.026
9 | Cc1ccc(NC(=O)C(=O)c2c[nH]c3ccc(Cl)cc23)cc1 | Non-toxic | Non-toxic | 20 | 0.56 | 100 | – | – | –
10 | COc1ccc(NC(=O)C(=O)c2c[nH]c3ccc(C)cc23)cc1 | Non-toxic | Non-toxic | – | 0.88 | 100 | – | – | –
11 | O=C(Nc1ccccc1)C(=O)c1c[nH]c2ccc(Cl)cc12 | Non-toxic | Non-toxic | – | 1.63 | – | Toxic | – | –
12 | O=C(Nc1ccc(N2CCOCC2)cc1)C(=O)c1c[nH]c2ccccc12 | Non-toxic | Non-toxic | 20 | 0.009 | – | Toxic | – | 0.065
13 | COc1ccc(NC(=O)C(=O)c2cn(C)c3cc(Cl)ccc23)cc1 | Non-toxic | Non-toxic | – | 1.63 | – | Toxic | – | –
14 | COc1ccc(NC(=O)C(=O)c2c[nH]c3cc(C(C)C)ccc23)cc1 | Non-toxic | Non-toxic | – | 0.33 | 100 | – | 86.2 | –
15 | O=C(Nc1ccccc1)C(=O)c1c[nH]c2cc(Cl)ccc12 | Non-toxic | Non-toxic | – | 0.074 | 100 | – | – | –
16 | Cc1ccc(NC(=O)C(=O)c2c[nH]c3c(C)cccc23)cc1 | Non-toxic | Non-toxic | 20 | 1.4 | – | Toxic | – | –
17 | COc1ccc(NC(=O)C(=O)c2c[nH]c3cc([N+](=O)[O-])ccc23)cc1 | Non-toxic | Non-toxic | – | 0.0105 | – | Toxic | 90 | –
18 | Cn1cc(C(=O)C(=O)Nc2ccc(-n3cccc3)cc2)c2ccc(Cl)cc21 | Non-toxic | Non-toxic | – | 0.27 | 100 | – | – | –
19 | COc1ccc(NC(=O)C(=O)c2c[nH]c3c(Cl)cccc23)cc1 | Non-toxic | Non-toxic | – | 0.024 | – | Toxic | – | 0.247
